A selection: hits, their analogues and other compounds. The true share with any hit is near 4.6%.
TAAR1 antagonist: human TAAR1 antagonism. Q96RJ0. CHO RD-HGA16 TAAR1, Fluo-8 calcium fluorescence, antagonist. inhibition, % at 3 µM. hit rate 1.5% among 360,000;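 active = inhibition above a per-plate cutoff, the mean inhibition of test compounds on that plate plus 3 SD, cut at about 49% in these data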
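System: RD-HGA16 CHO cells with stable hTAAR1 and Gα16 | Probe or stimulus: EC80 β-phenethylamine stimulus | Dosing: 3 µM, single point | Times: Dye loading 75 min at 37 °C, then 30 min room temperature | Measured by: Fluo-8 calcium-sensitive fluorescence | Read-out basis: % inhibition of agonist calcium response | Replicates: n of 1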
OX1R antag-1: OX1R (human) antagonism. O43613. OX1R-expressing cells, FRET antagonist read-out. inhibition, % at 6.6 µM. hit rate 1.8% among 330,000. AID 485270; in the data active = inhibition mostly above about 38%, no sharp cut-off; inactive = mostly below about 40%
TAAR1 ag: agonists of human TAAR1; CHO RD-HGA16 TAAR1, Fluo-8 calcium fluorescence; vehicle wells 0%, saturating PEA agonist 100%; activation, % at 3 µM; hit rate 0.99% among 360,000; AID 624467;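 active = activation above the mean activation of all test compounds in the run plus 3 SD, cut at about 38% in these data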
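Assay system – CHO-derived RD-HGA16 cells with stable Gα16 and human TAAR1 · Compound dosing – one-point dosing at 3 µM (nominal) · Incubation – 17-24 h seeding, 75 min 37 °C dye, 30 min RT · Measured by – kinetic Fluo-8 calcium fluorescence · Control set – DMSO vehicle as 0%, PEA at EC100 as 100% · Repeats – single well for each compound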
CHO parental Ca: counter-screen for OX1R antagonists: effect in parental CHO cells; parental CHO-K1, ATP-induced calcium, Fluo-8 fluorescence; inhibition, % at 5.6 µM; hit rate 0.63% among 330,000; AID 463079;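 active = inhibition above that plate's mean sample inhibition plus 3 SD, cut at about 26% in these data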
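Assay system – parental CHO cells · Reagent – ATP stimulus · Detection – intracellular calcium via Fluo-8 no-wash fluorescent dye · Evaluation – percent inhibition of ATP-evoked calcium rise, normalized to controls · Controls – ATP wells versus no-ATP DMSO wells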
OX1R antag-2: human HCRTR1 antagonism. O43613. inhibition, % at 5 µM. AID 434989. CHO/OX1R cells, Fluo-8 calcium fluorescence, orexin A. hit rate 0.43% among 330,000;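 active = inhibition above its plate's threshold, mean inhibition of all tested compounds on the plate plus 3 SD, cut at about 37% in these data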
GPR7 antagonist: antagonists of human GPR7 (neuropeptides B/W receptor 1) | P48145 | GPR7-expressing cells, fluorescence antagonist assay | inhibition, % at 4.4 µM | hit rate 1.1% among 290,000; in the data active = inhibition above about 16%, passing the limit was not always enough;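 note: cells stimulated with the agonist NPW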
Target sequence (P48145 whole entry, looked up): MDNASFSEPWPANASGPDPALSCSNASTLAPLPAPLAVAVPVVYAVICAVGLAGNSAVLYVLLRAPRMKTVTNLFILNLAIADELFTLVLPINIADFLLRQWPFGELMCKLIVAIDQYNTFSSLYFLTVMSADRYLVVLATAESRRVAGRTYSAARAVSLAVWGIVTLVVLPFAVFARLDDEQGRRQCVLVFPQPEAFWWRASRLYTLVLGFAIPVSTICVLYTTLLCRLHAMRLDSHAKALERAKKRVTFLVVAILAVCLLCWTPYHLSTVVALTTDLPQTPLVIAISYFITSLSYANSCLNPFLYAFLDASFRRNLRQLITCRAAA
TAAR1 ag conf: confirmation of human TAAR1 agonists. shares compounds with TAAR1 ag. CHO RD-HGA16 TAAR1, Fluo-8 calcium fluorescence; scaled: DMSO 0%, maximal phenethylamine 100%. activation, % at 3 µM. hit rate 82% among 2,400. AID 651783;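 active = activation above a cutoff set at the run's mean compound activation plus 3 SD, cut at about 39% in these data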
Ga16 nonsel ag: nonselective agonist in parental cells, TAAR1 agonist counter-screen; shares compounds with TAAR1 ag; CHO-Ga16 parental, Fluo-8 calcium fluorescence; normalized to maximal ATP response, DMSO zero; activation, % at 3 µM; hit rate 50% among 2,400; AID 651787;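 active = activation above the run cutoff, the mean activation over all tested wells plus 3 SD, cut at about 12% in these data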
TAAR1 desensitize: TAAR1 response desensitization, agonist counter-screen; shares compounds with TAAR1 ag; inhibition, % at 3 µM; hit rate 46% among 2,400; CHO RD-HGA16 hTAAR1, Fluo-8 calcium, beta-PEA response inhibition;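 active = inhibition above the run cutoff, the mean inhibition of all test compounds plus 3 SD, cut at about 49% in these data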;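 note: beta-PEA stimulus applied at its EC80; loss of beta-PEA calcium signal after compound pretreatment read as receptor desensitization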
Ga16 nonsel ant: nonselective Ga16 antagonist in TAAR1 agonist counter-screen; hit rate 39% among 2,400; AID 651952; inhibition, % at 3 µM; shares compounds with TAAR1 ag; CHO-Ga16 ATP-induced calcium, Fluo-8 fluorescence;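 active = inhibition above the plate's mean compound inhibition plus 3 SD, computed per plate, cut at about 22% in these data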
A number is an active result; – = inactive; · = not tested or not shown.

SMILES	TAAR1 antagonist	OX1R antag-1	TAAR1 ag	CHO parental Ca	OX1R antag-2	GPR7 antagonist	TAAR1 ag conf	Ga16 nonsel ag	TAAR1 desensitize	Ga16 nonsel ant
N#CC1(c2ccccc2)CCN(C2CC(=O)N(c3ccc4c(c3)OCO4)C2=O)CC1 (centres undefined)	–	–	–	–	–	–	·	·	·	·
c1ccc2c(c1)CC1CNCc3cccc(c31)S2 (centres undefined)	–	–	73	–	–	–	93	–	79	–
CCCCN1C(=O)/C(=C/C=C/c2ccco2)C(=O)NC1=S	–	·	–	·	·	–	·	·	·	·
COC(=O)C1=CCCN(C)C1	–	–	54	–	–	–	88	–	57	–
CN1C(=O)C(=CN2CCN(C(=O)c3ccco3)CC2)C(=O)N(C)C1=S	–	–	53	–	–	–	75	–	–	–
CCC(=NCc1cccnc1)c1c(O)n(-c2ccccc2)c(=O)[nH]c1=O	–	–	–	–	–	–	·	·	·	·
O=c1cc(C(F)(F)F)c2cc3c4c(c2o1)CCCN4CCC3	95	–	195	73	92	–	89	112	70	75
Cc1cc(C)cc(N2C(=O)NC(=O)/C(=C\C=C\c3ccco3)C2=O)c1	–	–	50	–	–	–	72	47	–	–
COc1ccc2c(CCN)c[nH]c2c1	–	–	52	–	–	–	80	–	–	–
COC(=O)c1ccc(CN2CCN(Cc3ccccc3)CC2)cc1	–	–	–	–	–	–	·	·	·	·
COc1ccc(CNCCc2ccc(Cl)cc2)c(OC)c1OC	–	–	65	–	–	–	76	25	–	–
O=C(NCCN1CCC2(CC1)C(=O)NCN2c1ccccc1)c1cccc(F)c1	74	·	60	·	·	·	39	21	54	31
CC(C)(C)C1(CCO)C(=O)NC(=S)NC1=O	–	·	–	·	·	·	·	·	·	·
CCOP1(=S)Oc2cc3c(cc2C(C(=O)OC)(C(F)(F)F)O1)OCO3 (centres undefined)	–	–	–	–	–	–	·	·	·	·
O=C1NC(=S)NC(=O)C1=Cc1cccc2cc3ccccc3cc12	–	·	–	·	·	–	·	·	·	·
COC12CCC3(CC1C(C)(O)C(C)(C)C)[C@H]1Cc4ccc(O)c5c4[C@@]3(CCN1CC1CC1)C2O5 (some centres undefined)	–	–	–	–	–	·	·	·	·	·
CCc1ccc(N2C(=O)NC(=O)/C(=C\C=C\c3ccco3)C2=O)cc1	–	–	73	–	–	–	67	26	69	–
COc1cccc(C(=O)NCCN2CCC3(CC2)C(=O)NCN3c2ccccc2)c1	–	·	–	·	·	·	·	·	·	·
O=[N+]([O-])c1ccc(NCc2ccc(Cl)cc2)c2ccncc12	–	–	–	–	–	–	·	·	·	·
CCCC1(CC(C)C)C(=O)NC(=S)NC1=O	–	·	–	·	·	·	·	·	·	·
CC(C)CC(N(C)C)C1(c2ccc(Cl)cc2)CCC1 (centres undefined)	–	–	–	–	–	·	·	·	·	·
CN1/C(=C\C=C2C(=O)NC(=S)NC2=O)C(C)(C)c2ccccc21	95	·	308	·	·	–	191	208	90	92
O=C(NCCN1CCC2(CC1)C(=O)NCN2c1ccccc1)c1cccc2c1-c1ccccc1C2=O	–	·	–	·	·	·	·	·	·	·
CN1C[C@H]2CON(C)[C@H]2C[C@H]1c1cccc(Br)c1	–	·	–	·	·	·	·	·	·	·
CC(Cc1ccccc1)NC(=O)/C=C/C(=O)O (centres undefined)	·	–	·	–	–	–	·	–	·	–
O=C(NCCN1CCC2(CC1)C(=O)NCN2c1ccccc1)c1ccc(F)c(F)c1	103	·	110	·	·	·	102	67	104	87
CC(C)CN1CCN(Cc2ccc(C(F)(F)F)cc2)CC1CCO (centres undefined)	–	–	–	–	–	–	·	·	·	·
O=[N+]([O-])c1ccc(NCc2ccccc2)c2nonc12	107	–	954	94	108	34	496	650	105	103

Screens as filed in PubChem BioAssay.
